Results as given in ChEMBL document CHEMBL1255569, “Synthesis of ester prodrugs of 9-(S)-[3-hydroxy-2-(phosphonomethoxy)propyl]-2,6-diaminopurine (HPMPDAP) as anti-poxvirus agents” (J Med Chem, 2010).

Assays:
[1] = test system: Human alphaherpesvirus 1; assay: Antiviral activity against acyclovir-resistant HSV1 KOS infected in HEL assessed as reduction in virus-induce cytopathicity; type: functional, organism-based; conditions: Human alphaherpesvirus 1, KOS
[2] = Cytotoxicity against HEL assessed as change in cell morphology; type: cell-based; conditions: human, HEL cells
Procedure, shortened: (§1)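 Microscopic inspection of cultures exposed to test compounds. MCC is the minimum compound concentration causing a microscopically detectable alteration of cell morphology.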

[3] = test system: Human betaherpesvirus 5; assay: Antiviral activity against Human cytomegalovirus Davis infected in HEL assessed as reduction in virus-induce cytopathicity; type: functional, organism-based; conditions: Human betaherpesvirus 5, Davis
[4] = test system: Human betaherpesvirus 6; assay: Antiviral activity against Human herpesvirus 6 infected in HEL assessed as reduction in virus-induce cytopathicity; type: functional, organism-based
[5] = test system: Human alphaherpesvirus 2; assay: Antiviral activity against […] infected in HEL assessed as reduction in virus-induce cytopathicity; type: functional, organism-based; conditions: Human alphaherpesvirus 2, strain G
[6] = Cytotoxicity against human HSB2 cells assessed as change in cell morphology; type: cell-based, CCRF-HSB-2; procedure, shortened: as §1
[7] = test system: Human betaherpesvirus 5; assay: Antiviral activity against Human cytomegalovirus AD169 infected in HEL assessed as reduction in virus-induce cytopathicity; type: functional, organism-based; conditions: Human betaherpesvirus 5, AD169
[8] = test system: Human alphaherpesvirus 1; assay: Antiviral activity against HSV1 KOS infected in HEL assessed as reduction in virus-induce cytopathicity; type: functional, organism-based; conditions: Human alphaherpesvirus 1, KOS
[9] = Cytotoxicity against HEL; type: cell-based; conditions: human, HEL cells
Procedure, shortened: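 HEL cells were seeded at 5 × 10³ cells/well and allowed to proliferate for 24 h, then given medium with graded compound concentrations. After 3 days at 37 °C, cells were counted with a Coulter counter. CC50 (μM) is the concentration halving proliferation relative to untreated controls, estimated from plots of cell number (% of control) against concentration.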

[10] = test system: Vaccinia virus; assay: Antiviral activity against Vaccinia virus infected in HEL assessed as reduction in virus-induce cytopathicity; type: functional, organism-based; conditions: Orthopoxvirus vaccinia
[11] = test system: Human alphaherpesvirus 3; assay: Antiviral activity against acyclovir-resistant VZV OKA infected in HEL assessed as reduction in virus-induce cytopathicity; conditions: Human alphaherpesvirus 3, OKA
[12] = test system: Human alphaherpesvirus 3; assay: Antiviral activity against acyclovir-resistant VZV 07/1 infected in HEL assessed as reduction in virus-induce cytopathicity; conditions: Human alphaherpesvirus 3, 07/1

| SMILES | EC50 [1] [µM] | MCC [2] [µM] | EC50 [3] [µM] | EC50 [4] [µM] | EC50 [5] [µM] | MCC [6] [µM] | EC50 [7] [µM] | EC50 [8] [µM] | CC50 [9] [µM] | EC50 [10] [µM] | EC50 [11] [µM] | EC50 [12] [nM] | MCC [9] [mM] | CC50 [2] [µM] |
| --- | --- | --- | --- | --- | --- | --- | --- | --- | --- | --- | --- | --- | --- | --- |
| CCCCCCCCCCCCCCCCCCOCCOP(=O)(O)CO[C@H](CO)Cn1cnc2c(N)nc(N)nc21 | 0.00085 | ≥ 6.3 | 0.0094 | 34.6 | 0.0022 | ≥ 39.3 | 0.041 | 0.0008 | 18.8 | 0.00074 | 0.0013 | 0.08 | – | – |
| Nc1nc(N)c2ncn(C[C@H]3COP(=O)(O)CO3)c2n1 | 3.6 | > 333 | 10 | – | 4.33 | – | 15 | 3.6 | > 333 | 0.53 | 0.37 | 770 | – | – |
| CC(C)(C)C(=O)OCOP1(=O)CO[C@@H](Cn2cnc3c(N)nc(N)nc32)CO1 (stereo partly specified) | 2.41 | ≥ 231 | 6.8 | 7.63 | 1.34 | 62.5 | 6.94 | 2.22 | ≥ 201 | 0.183 | 0.3 | 93 | – | – |
| CC(C)(C)C(=O)OCO[P@]1(=O)CO[C@@H](Cn2cnc3c(N)nc(N)nc32)CO1 | 3.33 | ≥ 231 | 15.5 | 14.6 | 1.78 | 64.7 | 14 | 1.83 | > 222 | 0.37 | 0.72 | 160 | – | – |
| Nc1nc(N)c2ncn(C[C@@H](CO)OCP(=O)(O)OCC(F)(F)F)c2n1 | 5 | > 250 | 54.2 | > 62 | 10.7 | > 62 | 44 | 5.6 | > 250 | 7.95 | 2.27 | 430 | – | – |
| CCCCOC(=O)c1ccccc1OP1(=O)CO[C@@H](Cn2cnc3c(N)nc(N)nc32)CO1 (stereo partly specified) | 3.1 | 103 | 6.8 | > 205 | 3.76 | ≥ 205 | 11.5 | 5.36 | 168 | 2.3 | 0.53 | 120 | – | – |
| CC(C)OC(=O)[C@@H](CO[P@]1(=O)CO[C@@H](Cn2cnc3c(N)nc(N)nc32)CO1)NC(=O)[C@@H](N)C(C)C | 3.52 | ≥ 177 | 7.1 | > 177 | 2.3 | 177 | 12 | 5.58 | 159 | 2.02 | 0.73 | 200 | – | – |
| CC(C)OC(=O)[C@@H](CO[P@@]1(=O)CO[C@@H](Cn2cnc3c(N)nc(N)nc32)CO1)NC(=O)[C@@H](N)C(C)C | 7.1 | > 177 | 22.1 | > 177 | 1.42 | > 177 | 15.2 | 7.97 | 148 | 2.62 | 1.06 | 250 | – | – |
| Nc1nc(N)c2ncn(C[C@H]3COP(=O)(OCC(F)(F)F)CO3)c2n1 (stereo partly specified) | 4.78 | > 239 | 24.4 | 177 | 1.91 | > 239 | 19.1 | 6.57 | ≥ 219 | 2.08 | 0.62 | 170 | – | – |
| CCCCCCCCCCCCCCCCOCCO[P@]1(=O)CO[C@@H](Cn2cnc3c(N)nc(N)nc32)CO1 | 0.017 | 35.2 | 0.008 | > 44 | 0.026 | 0.5 | 0.015 | 0.026 | 28.1 | 0.0035 | 0.004 | 0.7 | – | – |
| CCCCCCCCCCCCCCCCOCCO[P@@]1(=O)CO[C@@H](Cn2cnc3c(N)nc(N)nc32)CO1 | 0.007 | 35.2 | 0.005 | > 44 | 0.008 | 0.5 | 0.011 | 0.01 | 30 | 0.0026 | 0.0018 | 0.18 | – | – |
| CCCCCCCCCCCCCCCCOCCCOP(=O)(O)CO[C@H](CO)Cn1cnc2c(N)nc(N)nc21 | 0.0027 | ≥ 6.4 | 0.0037 | 10.3 | 0.0071 | 40 | 0.021 | 0.0045 | ≥ 161 | 0.00074 | 0.0027 | 0.21 | – | – |
| CC(C)(C)C(=O)OCOP(=O)(O)CO[C@H](CO)Cn1cnc2c(N)nc(N)nc21 | 2.95 | > 227 | 11.6 | 30.6 | 3.15 | 227 | 12.9 | 2.76 | ≥ 227 | 1.63 | 0.79 | 340 | – | – |
| Nc1nc(N)c2ncn(C[C@@H](CO)OCP(=O)(O)O)c2n1 | 1.35 | > 314 | 6.4 | 17.6 | 2.83 | 126 | 11.2 | 2.86 | > 314 | 0.5 | 0.22 | 8.2 | – | – |
| Nc1nc2c(ncn2COCCO)c(=O)[nH]1 [ACYCLOVIR] | 125 | > 444 | – | – | 0.3 | – | – | – | – | – | – | – | 1.58 | – |
| O=c1[nH]c(=O)n([C@H]2C[C@H](O)[C@@H](CO)O2)cc1/C=C/Br [BRIVUDINE] | > 150 | – | – | – | 75.3 | – | – | 0.03 | 339 | – | 0.016 | 137000 | – | > 300 |
| Nc1ccn(C[C@@H](CO)OCP(=O)(O)O)c(=O)n1 [CIDOFOVIR] | 1.37 | ≥ 317 | 0.79 | – | 2.19 | – | 1.14 | 1.62 | 511 | 7.3 | 0.13 | 110 | – | – |
| Nc1nc2c(ncn2COC(CO)CO)c(=O)[nH]1 [GANCICLOVIR] | – | ≥ 392 | 10.2 | – | – | – | 9.4 | – | 1080 | – | – | – | – | – |
